According to ChEMBL document CHEMBL4321800, “Synthesis, Identification, and Structure-Activity Relationship Analysis of GATA4 and NKX2-5 Protein-Protein Interaction Modulators” (J Med Chem, 2019):

Key:
Assay type in all cases: cell-based
COS-1 = assay: Induction of necrosis in Chlorocebus aethiops COS1 cells assessed as LDH release at 1 to 30 uM after 24 hrs by LDH assay relative to control; conditions: cos-1, 24 h
In short: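 COS-1 cells in DMEM with 10% FBS at 37 °C, 5% CO₂, plated 10 000/well and exposed next day to 1–30 μM for 24 h. Medium samples mixed with NAD, iodonitrotetrazolium, lactate and phenazine methosulfate in 0.2 M Tris-HCl pH 8.2, 30 min at room temperature. Stopped with acetic acid, A490 read and normalized to maximal and spontaneous release.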

[1] = biological target: GATA4/NKX2-5 (Mus musculus) (UniProt Q08369+P42582); assay: Modulation of mouse GATA4/mouse NKX2-5 protein-protein interaction expressed in Chlorocebus aethiops COS1 cells harboring 3xHA reporter gene assessed as transcriptional synergy at 10 uM after 24 hrs by luciferase reporter gene assay relative to control
In short: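 COS-1 cells seeded 14 000/well, grown overnight, then transfected for 6 h in serum- and antibiotic-free medium with pGL3-3xHA reporter (three NKX2-5 sites, 100 ng/well) plus pMT2-GATA4 and pMT2-NKX2-5 (total 50 ng/well), Fugene 6 at 1:3 DNA/reagent. Compound or 0.1% DMSO vehicle for 24 h, then luminescence read. Triplicates, Grubbs outliers removed, expressed as % of control.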

[2] = biological target: Homeobox protein Nkx-2.5 (Mus musculus) (UniProt P42582); assay: Modulation of mouse NKX2-5 expressed in Chlorocebus aethiops COS1 cells harboring 3xHA reporter gene assessed as protein-induced transcriptional activity at 10 uM after 24 hrs by luciferase reporter gene assay relative to control
Chain of Homeobox protein Nkx-2.5 (Mus musculus) (P42582 whole entry): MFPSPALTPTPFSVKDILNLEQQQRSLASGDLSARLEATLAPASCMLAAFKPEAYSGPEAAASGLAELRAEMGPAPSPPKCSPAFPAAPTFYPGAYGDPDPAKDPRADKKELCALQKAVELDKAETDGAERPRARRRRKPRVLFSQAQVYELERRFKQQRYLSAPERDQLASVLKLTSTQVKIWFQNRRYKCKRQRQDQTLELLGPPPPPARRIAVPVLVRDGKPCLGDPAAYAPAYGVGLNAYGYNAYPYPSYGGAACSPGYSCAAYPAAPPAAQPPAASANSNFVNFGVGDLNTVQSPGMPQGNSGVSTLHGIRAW
In short: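 COS-1 cells seeded 14 000/well and grown overnight. Transfection for 6 h in serum- and antibiotic-free medium with pGL3-3xHA reporter (100 ng/well) and pMT2-NKX2-5 (25 ng/well), Fugene 6 1:3. Compound or 0.1% DMSO vehicle for 24 h, then luciferase luminescence. Triplicate wells with Grubbs outlier removal, % of control.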

[3] = biological target: Transcription factor GATA-4 (Mus musculus) (UniProt Q08369); assay: Modulation of mouse GATA4 expressed in Chlorocebus aethiops COS1 cells harboring NP-112 reporter gene assessed as BNP promoter-driven transcriptional activity at 10 uM after 24 hrs by luciferase reporter gene assay relative to control
Chain of Transcription factor GATA-4 (Mus musculus) (Q08369 whole entry): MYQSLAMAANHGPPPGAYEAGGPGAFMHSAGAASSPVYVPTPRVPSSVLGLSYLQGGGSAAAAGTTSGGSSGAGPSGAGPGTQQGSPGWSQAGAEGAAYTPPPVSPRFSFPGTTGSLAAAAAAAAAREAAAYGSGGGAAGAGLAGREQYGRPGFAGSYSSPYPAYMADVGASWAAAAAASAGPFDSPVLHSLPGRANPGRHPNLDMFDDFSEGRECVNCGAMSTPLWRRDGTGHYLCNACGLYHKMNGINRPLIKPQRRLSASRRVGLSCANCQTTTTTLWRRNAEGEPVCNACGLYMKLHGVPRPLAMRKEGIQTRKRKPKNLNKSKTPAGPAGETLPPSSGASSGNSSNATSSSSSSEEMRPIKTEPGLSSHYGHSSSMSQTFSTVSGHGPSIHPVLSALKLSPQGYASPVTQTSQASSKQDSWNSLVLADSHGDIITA
In short: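 GATA reporter assay: COS-1 cells (14 000/well, overnight) transfected 6 h serum/antibiotic-free with NP-112 reporter (tandem GATA sites plus rat BNP minimal promoter, 100 ng/well) and pMT2-GATA4 (25 ng/well), Fugene 6 1:3. Treated 24 h with compound or 0.1% DMSO. Luminescence read; triplicates, Grubbs outliers removed, % of control.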

SMILES	Activity [1] [%]	further results
CC[N+](O)(CC)c1ccc(NC(=O)c2c(-c3ccccc3)noc2C)cc1.O=C([O-])c1cccc(Cl)c1	–	Activity (COS-1): < 8%
CCN(CC)c1ccc(NC(=O)c2c(-c3ccccc3)nnn2C)cc1	84	–
CCN(CC)c1ccc(NC(=O)c2ncoc2-c2ccccc2)cc1	110	–
COc1ccc(-c2cc(N)nn2C(=O)c2c(-c3ccccc3)noc2C)cc1	–	Activity (COS-1): < 8%
CCN(CC)c1ccc(NC(=O)c2ccnn2-c2ccccc2)cc1	–	Activity (COS-1): < 8%
Cc1onc(-c2ccccc2)c1COc1ccc(C(=O)OCCCC#N)cc1	52	Activity [2]: 52%; Activity [3]: 71%
CCN(CC)c1ccc(NC(=O)c2c(-c3cc(Br)cs3)noc2C)cc1	89	–
COC(=O)c1ccc(NC(=O)c2c(-c3ccccc3)noc2C)cc1	92	–
CCN(CC)c1ccc(N(Cc2c(-c3ccccc3)noc2C)C(C)=O)cc1	80	–
CC[N+](C)(c1ccc(NC(=O)c2c(-c3ccccc3)noc2C)cc1)C(C)C (configuration not stated)	83	–
Cc1onc(-c2ccccc2)c1C(=O)Nc1ccc2c(c1)C(=O)CC2	79	–
CCN(CC)c1ccc(NC(=O)c2c(-c3cc(C)on3)noc2C)cc1	100	Activity [2]: 87%; Activity [3]: 100%
CCN(CC)c1ccc(CNc2c(-c3ccccc3)noc2C)cc1	91	Activity [2]: 89%; Activity (COS-1): < 8%; Activity [3]: 77%
Cc1onc(-c2ccccc2)c1COc1ccc([N+](=O)[O-])cc1	85	–
CCN(CC)c1ccc(C(=O)Nc2c(-c3ccccc3)noc2C)cc1	94	–
CCCOC(=O)c1ccc(OCc2c(-c3ccccc3)noc2C)cc1	110	–
CCN(CC)c1ccc(NC(=O)c2ccsc2)cc1	110	–
CCN(CC)c1ccc(CN(C)c2c(-c3ccccc3)noc2C)cc1	82	–
Cc1onc(-c2ccccc2)c1COc1ccc(C(=O)OCc2ccoc2)cc1	100	–
CCN(CC)c1ccc(/C=N/c2c(-c3ccccc3)noc2C)cc1	96	–
CCN(CC)c1ccc(NCc2c[nH]nc2-c2cc(F)cc(F)c2)cc1	–	Activity (COS-1): < 8%

SMILES	Activity [1] [%]	further results
CCN(c1ccc(NC(=O)c2c(-c3ccccc3)noc2C)cc1[N+](=O)[O-])C(C)C	75	–
CCN(c1ccc(NC(=O)c2c(-c3ccccc3)noc2C)cc1N)C(C)C	76	–
Cc1onc(-c2ccccc2)c1C(=O)Nc1nc(C(C)(C)C)cs1	110	Activity [2]: 96%; Activity [3]: 110%
CCN(CC)c1ccc(NC(=O)c2c(-c3ccc(-c4ccc(F)cc4)cc3)noc2C)cc1	110	–
CCN(CCO)c1ccc(NC(=O)c2c(-c3ccccc3)noc2C)cc1	67	–
CCN(CC)c1ccc(NCc2c(-c3ccccc3)noc2C)cc1	100	–
CCN(CC)c1ccc(NC(=O)c2c(-c3ccccc3)nnc3ccccc23)cc1	87	–
CCN(CC)c1ccc(NC(=O)c2c[nH]nc2-c2ccccc2)cc1	–	Activity (COS-1): < 8%
Cc1onc(-c2ccccc2)c1C(=O)Nc1ccc(C(=O)OCCN(C)C)cc1	110	–
CCN(CC)c1ccc(NS(=O)(=O)c2c(-c3ccccc3)noc2C)cc1	98	–
CCN(CC)c1ccc(NC(=O)c2c[nH]nc2-n2cnnn2)cc1	110	–
Cc1onc(-c2ccccc2)c1C(=O)Nc1ccc(C(=O)OCC#N)cc1	90	–
CCN(CC)c1ccc(/C=N/c2c(-c3ccccc3)noc2C)c(O)c1	–	Activity (COS-1): < 8%
CCN(CC)c1ccc(NC(=O)c2ccoc2CCc2cccs2)cc1	100	–
CN(C)c1ccc(NCc2c[nH]nc2-c2ccc(F)cc2)cc1	–	Activity (COS-1): < 8%
CCN(CC)c1ccc(N(Cc2ccccc2)C(=O)c2c(-c3ccccc3)noc2C)cc1	66	–
CCN(CC)c1ccc(NC(=O)c2nn(-c3ccccc3)nc2C)cc1	100	–
CCN(CC)c1ccc(NC(=O)c2c(-c3ccccc3[N+](=O)[O-])noc2C)cc1	84	–
CCN(CC)c1ccc(NC(=O)c2cnn(C)c2-c2ccccc2)cc1	62	–
CCN(CC)c1ccc(NC(=O)c2ccnc(C(F)(F)F)c2)cc1	84	–
CCN(CC)c1ccc(/N=C(\SCCF)c2c(-c3ccccc3)noc2C)cc1	110	–

SMILES	Activity [1] [%]	further results
CCN(CC)c1ccc(NC(=O)C2CCCC2)cc1	110	–
CCN(CC)c1ccc(NC(=O)c2ncoc2-c2ccco2)cc1	120	–
CCN(CC)c1ccc(NC(=O)c2c(-c3ccccc3)nnn2CCOC)cc1	91	–
CCN(CC)c1ccc(NC(=O)c2c(-c3c(Cl)ccc([N+](=O)[O-])c3Cl)noc2C)cc1	66	–
Cc1onc(-c2ccccc2)c1COc1ccc(C(=O)N(C)CCCO)cc1	100	–
Cc1onc(-c2ccccc2)c1C(=O)Nc1ccc(N(C)C)cc1	99	–
CCN(CC)c1ccc(NC(=O)c2c(-c3ccccc3)noc2C)cc1Cl	69	–
C#Cc1ccc(NC(=O)c2c(-c3ccccc3)noc2C)cc1	84	–
CCN(CC)c1ccc(NC(=O)c2nnn(C)c2-c2ccccc2)cc1	78	–
Cc1onc(-c2cccc([N+](=O)[O-])c2)c1C(=O)Nc1ccc(N(C)C)cc1	100	–
CCN(CC)c1ccc(NC(=O)c2c(-c3ccc(C)s3)noc2C)cc1	100	Activity [2]: 88%; Activity [3]: 92%
CCN(CC)c1ccc(NC(=O)c2c(C(F)(F)F)nn(C)c2Oc2ccccc2)cc1	68	–
CCN(CC)c1ccc(CN(C(=O)Nc2ccc(C#N)cc2)c2c(-c3ccccc3)noc2C)cc1	85	–
CCN(CC)c1ccc(NC(=O)c2c(-c3ccccc3Cl)noc2C)cc1	88	Activity [2]: 97%; Activity [3]: 110%
Cc1onc(-c2ccccc2)c1COc1ccc(C(=O)OCC(C)C)cc1	99	–
CCN(CC)c1ccc(/N=C(\SC)c2c(-c3ccccc3)noc2C)cc1	86	–
CCN(CC)c1ccc(NC(=O)c2c(-c3ccccn3)noc2C)cc1	100	–
CCN(CC)c1ccc(N(C)C(=O)c2c(-c3ccccc3)noc2C)cc1	97	Activity [2]: 100%; Activity [3]: 99%
CCN(CC)C(=O)c1ccc(OCc2c(-c3ccccc3)noc2C)cc1	92	–
CCN(CC)c1ccc(NC(=O)c2c(SC)nsc2SC)cc1	110	–
Cc1cc(NC(=O)c2c(-c3ccccc3)noc2C)ccc1C(C)C	93	–

SMILES	Activity [1] [%]	further results
CCN(CC)c1ccc(NC(=O)c2c(-c3ccoc3)noc2C)cc1	110	Activity [2]: 110%; Activity [3]: 99%
CCC(O)c1ccc(OCc2c(-c3ccccc3)noc2C)cc1 (racemic)	87	–
CCN(CC)c1ccc(N(C)C(=S)c2c(-c3ccccc3)noc2C)cc1	91	–
CCN(CC)c1ccc(/N=C/c2c(-c3ccccc3)noc2C)cc1	100	–
CCN(CC)c1ccc(NC(=S)c2c(-c3ccccc3)noc2C)cc1	99	–
Cc1onc(-c2ccccc2)c1C(=O)Nc1ccc(OCCN2CCOCC2)cc1	97	–
CCCn1nnc(-c2ccccc2)c1C(=O)Nc1ccc(N(CC)CC)cc1	–	Activity (COS-1): < 8%
Cc1onc(-c2ccccc2)c1C(=O)Nc1ccc(-c2ccccc2)cc1	110	Activity [2]: 97%; Activity [3]: 110%
CCN(CC)c1ccc(NC(=O)c2cc(-c3ccc(Br)cc3)oc2C(F)(F)F)cc1	85	–
CCN(CC)c1ccc(NC(=O)c2c(-c3coc(C)n3)noc2C)cc1	100	Activity [2]: 86%; Activity [3]: 110%
CCN(CC)c1ccc(NC(=O)c2c(-c3c(Cl)cccc3Cl)noc2C)cc1	110	–
CCN(CC)c1ccc(N(CCF)C(=O)c2c(-c3ccccc3)noc2C)cc1	79	–
Cc1onc(-c2ccccc2)c1C(=O)Nc1ccc(C(=O)O)cc1	98	–
CCN(CC)c1ccc(NC(=O)c2cc(C)sc2-c2cc(C)on2)cc1	85	Activity [2]: 96%; Activity [3]: 97%
CCN(CC)c1ccc(NC(=O)c2c(-c3ccc([N+](=O)[O-])cc3)noc2C)cc1	100	–
CCN(CC)c1ccc(NC(=O)c2c(-c3ccc(Br)cc3)noc2C)cc1	70	–
CCN(CC)c1ccc(NC(=O)c2c(C)nc3ccccn23)cc1	78	Activity [2]: 86%; Activity [3]: 94%
CCC(=O)c1ccc(OCc2c(-c3ccccc3)noc2C)cc1	76	Activity [2]: 80%; Activity [3]: 78%
Cc1onc(-c2ccccc2)c1C(=O)Nc1ccc(OCc2ccccc2)cc1	–	Activity (COS-1): < 8%
CCN(CC)c1ccc(NC(=O)c2c(-n3cccc3)sc(C)c2C)cc1	79	Activity [2]: 90%; Activity [3]: 66%
